From ChEMBL document CHEMBL1149778, “Synthesis of some novel 2,4-disubstituted thiazoles as possible antimicrobial agents” (2008)
≈ marks a conversion by molar mass, not a printed value.

Key:
[1] = test system: Trichophyton mentagrophytes; assay: Antifungal activity against Trichophyton mentagrophytes assessed as zone of inhibition by serial plate dilution method; assay type: functional
Outline: (§1)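 Sabouraud agar (peptone, D-glucose, agar; pH 5.7), 20 ml per dish, lawned with a saline spore suspension from a loopful of fungus. Excess decanted, plates dried 1 h at 37 °C. Wells punched and compounds in DMSO added, DMSO as control. Triplicate plates, 37 °C for 3-4 days; inhibition-zone diameter measured.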

Staphylococcus aureus [2] = assay: Antibacterial activity against Staphylococcus aureus ATTC 25923 after 16 to 18 hrs by serial plate dilution method; assay type: functional
Outline: (§2)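 MIC by broth serial dilution: compound serially diluted in Mueller-Hinton broth, tubes adjusted to […] with phosphate buffer. Standardized bacterial suspension inoculated, incubated 16-18 h at 37 °C. MIC read as the lowest concentration with no visible growth.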

Talaromyces marneffei [3] = assay: Antifungal activity against Penicillium marneffei assessed as zone of inhibition by serial plate dilution method; assay type: functional; outline: as §1
Aspergillus fumigatus [4] = assay: Antifungal activity against Aspergillus fumigatus NCIM No.902 by serial plate dilution method; assay type: functional
Aspergillus flavus [5] = assay: Antifungal activity against Aspergillus flavus NCIM No.524 assessed as zone of inhibition by serial plate dilution method; assay type: functional; outline: as §1
Pseudomonas aeruginosa [6] = assay: Antibacterial activity against Pseudomonas aeruginosa ATTC 27853 after 16 to 18 hrs by serial plate dilution method; assay type: functional; details: ATCC27853; outline: as §2
Staphylococcus aureus [7] = assay: Antibacterial activity against Staphylococcus aureus ATTC 25923 assessed as zone of inhibition after 16 to 18 hrs by serial plate dilution method; assay type: functional
Outline: (§3)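 Agar well diffusion: 20 ml agar per dish seeded with bacterial suspension, excess decanted, dishes held 1 h at 37 °C. Wells punched, compounds in DMSO added at their MIC levels, DMSO wells as control. Zone of inhibition measured.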

Pseudomonas aeruginosa [8] = assay: Antibacterial activity against Pseudomonas aeruginosa ATTC 27853 assessed as zone of inhibition after 16 to 18 hrs by serial plate dilution method; assay type: functional, ATCC27853; outline: as §3
Aspergillus flavus [9] = assay: Antifungal activity against Aspergillus flavus NCIM No.524 by serial plate dilution method; assay type: functional
Talaromyces marneffei [10] = assay: Antifungal activity against Penicillium marneffei by serial plate dilution method; assay type: functional
[11] = test system: Trichophyton mentagrophytes; assay: Antifungal activity against Trichophyton mentagrophytes by serial plate dilution method; assay type: functional
Bacillus subtilis [12] = assay: Antibacterial activity against Bacillus subtilis after 16 to 18 hrs by serial plate dilution method; assay type: functional; outline: as §2
Escherichia coli [13] = assay: Antibacterial activity against Escherichia coli ATTC 25922 after 16 to 18 hrs by serial plate dilution method; assay type: functional; details: ATCC25922; outline: as §2
Escherichia coli [14] = assay: Antibacterial activity against Escherichia coli ATTC 25922 assessed as zone of inhibition after 16 to 18 hrs by serial plate dilution method; assay type: functional, ATCC25922; outline: as §3
Bacillus subtilis [15] = assay: Antibacterial activity against Bacillus subtilis assessed as zone of inhibition after 16 to 18 hrs by serial plate dilution method; assay type: functional; outline: as §3
Aspergillus fumigatus [16] = assay: Antifungal activity against Aspergillus fumigatus NCIM No.902 assessed as zone of inhibition by serial plate dilution method; assay type: functional; outline: as §1

Row | Compound | inhibition zone (IZ) [1] [mm] | MIC (Staphylococcus aureus [2]) [µg/mL] | inhibition zone (IZ) (Talaromyces marneffei [3]) [mm] | MIC (Aspergillus fumigatus [4]) [µg/mL] | inhibition zone (IZ) (Aspergillus flavus [5]) [mm] | MIC (Pseudomonas aeruginosa [6]) [µg/mL] | inhibition zone (IZ) (Staphylococcus aureus [7]) [mm] | inhibition zone (IZ) (Pseudomonas aeruginosa [8]) [mm] | MIC (Aspergillus flavus [9]) [µg/mL] | MIC (Talaromyces marneffei [10]) [µg/mL] | MIC [11] [µg/mL] | MIC (Bacillus subtilis [12]) [µg/mL] | MIC (Escherichia coli [13]) [µg/mL] | inhibition zone (IZ) (Escherichia coli [14]) [mm] | inhibition zone (IZ) (Bacillus subtilis [15]) [mm] | inhibition zone (IZ) (Aspergillus fumigatus [16]) [mm]
1 | Clc1cc(Cl)c(Cl)c(-c2nc(CN3CCOCC3)cs2)c1 | <10 | 12.5 (≈ 34.4 µM) | 11 | 25 (≈ 68.7 µM) | <10 | 25 (≈ 68.7 µM) | 11 | <10 | 25 (≈ 68.7 µM) | 12.5 (≈ 34.4 µM) | 25 (≈ 68.7 µM) | 12.5 (≈ 34.4 µM) | 12.5 (≈ 34.4 µM) | 11 | 11 | <10
2 | CSc1ccc(-c2csc(-c3cc(Cl)cc(Cl)c3Cl)n2)cc1 | 11 | 6.25 (≈ 16.2 µM) | <10 | 12.5 (≈ 32.3 µM) | 11 | 6.25 (≈ 16.2 µM) | 16 | 16 | 12.5 (≈ 32.3 µM) | 25 (≈ 64.6 µM) | 12.5 (≈ 32.3 µM) | 6.25 (≈ 16.2 µM) | 6.25 (≈ 16.2 µM) | 16 | 16 | 11
3 | Clc1ccc(-c2csc(-c3cc(Cl)cc(Cl)c3Cl)n2)cc1 | 16 | 12.5 (≈ 33.3 µM) | <10 | 6.25 (≈ 16.7 µM) | <10 | 6.25 (≈ 16.7 µM) | 11 | 16 | 25 (≈ 66.6 µM) | 25 (≈ 66.6 µM) | 6.25 (≈ 16.7 µM) | 25 (≈ 66.6 µM) | 6.25 (≈ 16.7 µM) | 16 | <10 | 16
4 | COc1ccc(-c2csc(-c3cc(Cl)cc(Cl)c3Cl)n2)cc1 | <10 | 12.5 (≈ 33.7 µM) | <10 | 25 (≈ 67.4 µM) | <10 | 12.5 (≈ 33.7 µM) | 11 | 11 | 25 (≈ 67.4 µM) | 25 (≈ 67.4 µM) | 25 (≈ 67.4 µM) | 12.5 (≈ 33.7 µM) | 6.25 (≈ 16.9 µM) | 16 | 11 | <10
5 | CN1CCN(Cc2csc(-c3cc(Cl)cc(Cl)c3Cl)n2)CC1 | 16 | 6.25 (≈ 16.6 µM) | <10 | 6.25 (≈ 16.6 µM) | <10 | 6.25 (≈ 16.6 µM) | 16 | 16 | 25 (≈ 66.4 µM) | 25 (≈ 66.4 µM) | 6.25 (≈ 16.6 µM) | 6.25 (≈ 16.6 µM) | 6.25 (≈ 16.6 µM) | 16 | 16 | 16
6 | Clc1cc(Cl)c(Cl)c(/C=N/Nc2nc(-c3ccc(-c4ccccc4)cc3)cs2)c1 | 16 | 6.25 (≈ 13.6 µM) | 16 | 6.25 (≈ 13.6 µM) | 16 | 25 (≈ 54.5 µM) | 16 | <10 | 6.25 (≈ 13.6 µM) | 6.25 (≈ 13.6 µM) | 6.25 (≈ 13.6 µM) | 6.25 (≈ 13.6 µM) | 25 (≈ 54.5 µM) | <10 | 16 | 16
7 | NC(=O)c1cc(-c2csc(-c3cc(Cl)cc(Cl)c3Cl)n2)ccc1O | <10 | 6.25 (≈ 15.6 µM) | 16 | 25 (≈ 62.5 µM) | 16 | 6.25 (≈ 15.6 µM) | 16 | 16 | 6.25 (≈ 15.6 µM) | 6.25 (≈ 15.6 µM) | 25 (≈ 62.5 µM) | 6.25 (≈ 15.6 µM) | 6.25 (≈ 15.6 µM) | 16 | 16 | <10
8 | Clc1ccc(-c2csc(N/N=C/c3cc(Cl)cc(Cl)c3Cl)n2)cc1 | 11 | 25 (≈ 59.9 µM) | 11 | 12.5 (≈ 30 µM) | 11 | 25 (≈ 59.9 µM) | <10 | <10 | 12.5 (≈ 30 µM) | 12.5 (≈ 30 µM) | 12.5 (≈ 30 µM) | 25 (≈ 59.9 µM) | 12.5 (≈ 30 µM) | 11 | <10 | 11
9 | O=[N+]([O-])c1ccc(-c2csc(-c3cc(Cl)cc(Cl)c3Cl)n2)cc1 | <10 | 12.5 (≈ 32.4 µM) | <10 | 12.5 (≈ 32.4 µM) | 11 | 6.25 (≈ 16.2 µM) | 11 | 16 | 12.5 (≈ 32.4 µM) | 25 (≈ 64.8 µM) | 25 (≈ 64.8 µM) | 25 (≈ 64.8 µM) | 6.25 (≈ 16.2 µM) | 16 | <10 | 11
10 | Cc1cc(C2CCCCC2)n(O)c(=O)c1.NCCO [CICLOPIROX OLAMINE] | 16 | – | 16 | 6.25 | 16 | – | – | – | 6.25 | 6.25 | 6.25 | – | – | – | – | 16
11 | COc1ccc(-c2csc(N/N=C/c3cc(Cl)cc(Cl)c3Cl)n2)cc1 | 11 | 25 (≈ 60.6 µM) | <10 | 25 (≈ 60.6 µM) | <10 | 25 (≈ 60.6 µM) | <10 | <10 | 25 (≈ 60.6 µM) | 25 (≈ 60.6 µM) | 12.5 (≈ 30.3 µM) | 25 (≈ 60.6 µM) | 25 (≈ 60.6 µM) | <10 | <10 | <10
12 | O=C(O)c1cn(C2CC2)c2cc(N3CCNCC3)c(F)cc2c1=O [CIPROFLOXACIN] | – | – | – | – | – | – | 16 | 16 | – | – | – | 1.56 (≈ 4.71 µM) | – | 16 | 21 | –
